Fewer inactive variants are shown than the library holds.

The values below come from the RNAGym collection of RNA variant scans (doi:10.1126/science.aae0568).

The labels stand for the following.
B1: tRNA (parent)
chain: GUUCCGUUGGCGUAAUGGUAACGCGUCUCCCUCCUAAGGAGAAGACUGCGGGUUCGAGUCCCGUACGGAACG

The variants in this data set derive from B1. Nature of the data set: yeast fitness relative to wild type (ratio to wild type); higher = fitter; tRNA-Arg(CCU), competitive growth, 37 C, YPD. Put shortly:
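Genotype frequency changes were the basis for Darwinian fitness relative to wild type. The frequencies came from 100-nucleotide paired-end sequencing of gene amplicons from the start population and each end population of pooled yeast strains with tRNA-Arg(CCU) gene variants at the native locus. Competition ran in YPD at 37°C for 24 hours in six replicates, genotypes needed ≥ 100 starting reads, and estimates < 0.5 were set to 0.5.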
As to GUUCCGUUGGCGUGAUGGUAACGCGCCACCCUCCUAAGGAGAAGACUGCGGGUUCGAGUCCCGUUCGGAACG [A14G U26C U28A A65U], the yeast fitness was ≤ 0.5. To GUUCCGUUGGCGUGAUGGUAACGCGUCUCCCUCCAAAGGAGAAGACUGCGGGUUCGAGUCCCGUACGGAACG [A14G U35A] belongs 0.561; to GUUCCGUUGGCGUGAUGGUAACGCGUCUCCCUCCCAAGGAGAAGACUGCGGGUUCGAGUCCCGUACGGAACG [A14G U35C], 0.635.

Take GUUCCGUUGGCGUGAGGGUAACGCGUCUCCCUCCUUAGGAGAAGACUGCGGGUUCGAGUCCCGUACGCAACG [A14G U16G A36U G68C]: the yeast fitness is ≤ 0.5. As to GUUCCGUUGGCGUGAUGGUAACGCGUCUCCCUCCGAAGGAGAAGACUGCGGCUUCGAGUCCCGUACGGAACG [A14G U35G G52C], the yeast fitness is ≤ 0.5. Turning to GUUCCGUUGGCGUGAAGGUAACGCGUCUCCCUACUAAGGAGAAGACUGCGGGUUUGAGUCCCGUACGGAACG [A14G U16A C33A C55U], the yeast fitness was found to be 0.67. Consider GUUCCGUUGGCGUGAUGGUAACGCGUCUCCCUCCUAAGGAGAAGACUGCGGGUUCGACUCCCGUCCGGAACG [A14G G58C A65C], for which the yeast fitness is 0.593.

GUUCCGUUGGCGUGAUGGGAACGCGUCUCCCUCCUAAGGAGAAGAUUGCGGGUUCGGGUCCCGUACGGACCG [A14G U19G C46U A57G A70C]: the yeast fitness is ≤ 0.5. In the case of GUUCCGUUGGCGUGAUGGUAACGCGCCUCCCUCCUAGGGAGAAGACUGCGGGUUCGAGUCCCGUACGGAACG [A14G U26C A37G], the yeast fitness was ≤ 0.5. The result for GUUCCGUUGGCGUGAUGGUAACGCGUCUCCCCCCUAAGGAGGAGACUGCGGGUUCGAGCCCCGUACGGAACG [A14G U32C A42G U59C] reads ≤ 0.5; that for GUUCCGUUGGCGUGAUGGCAUCGCGUCUCCCUCCUAAGGAGAAGACUGCGGGUUCGAGUCCCGUACGUAACG [A14G U19C A21U G68U], ≤ 0.5; that for GUUCCGUUGGCGUGAUGGUAACGCGUCCCCCUCCUAAGGAGAAGACUGCGGGUUCGAGUCUCGUACGGAACG [A14G U28C C61U], 0.577. To GUUCCGUUGGCGUGAUGGUAACGCGUCUCCCUCCUAAGGAGAAGACUGCGGGUUCGAGCCCCGUACGGAACG [A14G U59C] belongs 0.923. As for GUUCCGUUGGCGUGAUGGUAACGCGUCUCCCUCCUAAGGAGAAGACUGCGGGUUCGAGGCCCGUACGGAACG [A14G U59G], the yeast fitness was determined as 0.774. The result for GUUCCGUUGGCGUGAGGGUAACGGGCCUCCCUCCUAAGGAGAAGACGGCCGGUUCGAGUCCCGUACGGAACG [A14G U16G C24G U26C U47G G50C] reads 0.515; that for GUUCCGUUGGCGUGAUGGUAACGCGUCUCCCUCCUAAGGAGAAGACUGCGGGUUCGAGUCCCGUACCGAACG [A14G G67C], 0.763.

For GUUCCGUUGGCGUGAUGGUAACGCGUCUCCCUCCUAAGGAGAAGACUGCCGGUUCGAGUCCCGUACGGUACG [A14G G50C A69U], the yeast fitness was ≤ 0.5. Take GUUCCGUUGGCGUUCUGGUAACGCGUCUCCAUCCUAAGGAGAAGACUGCGGGUUCGAGUCCCGUACGGAACG [A14U A15C C31A]: the yeast fitness was ≤ 0.5. Turning to GUUCCGUUGGCGUGAUGGUAACGCGUCUCCCUCCUAAGGAGAAGACUACGGGUUCGAGUCCCGUACGAAACG [A14G G48A G68A], the yeast fitness was ≤ 0.5.

Consider GUUCCGUUGGCGUGAUGGUAACGCGUCCCCCUCCUAAGGUGAAGACUGCGGGUUCGAGUCCCGUACGGAACG [A14G U28C A40U], for which the yeast fitness was 0.691.

GUUCCGUUGGCGUGAGGGUAACGCGUCUCCCUCCUAAGGAGAAGACUGCGGGUUCGAGUCCCGUACGGAACG [A14G U16G]: the yeast fitness was determined as 0.742. In the case of GUUCCGUUGGCGUGACGGUAACGCGUCUCCCUCCUAAGGAGAAGACUGCGGGUUCGAGUCCCGUACGGAACG [A14G U16C], the yeast fitness is 0.897. As for GUUCCGUUGGCGUGAGGGUAACGCGUCUGCCUCCUAAGGAGAAGACUGCGGGUUCGAAUCCCGUACGGAACG [A14G U16G C29G G58A], the yeast fitness was ≤ 0.5. Regarding GUUCCGUUGGCGUGAUGGUAACGCGUCUCCCUCCUAAGGAGAAGACUCCGGGUUCGAGUCCUGUACGGAACG [A14G G48C C62U], the yeast fitness was 0.654. To GUUCCGUUGGCGUGAAGGUAACGGGUCUCCCUCCUAAGGAGAAGGCUGCGGGUUCGAGUCCAGUACGGCACG [A14G U16A C24G A45G C62A A69C] belongs ≤ 0.5; to GUUCCGUUGGCGUGAUGGUAACGCGUCUCCCUCCUAAGGAGAAGACUGCGGGUUCAAGUCCCGUACGGAACG [A14G G56A], 0.805. For GUUCCGUUGGCGUGAUGGUAACGCGUCCCCCUCCUAAGGAGAAGACUGCGGGUUCGAGUCCCGUACGGAACG [A14G U28C], the yeast fitness is 0.692. The result for GUUCCGUUGGCGUGAUGGUAACGCGUCUCCCUCCUAAGGAGAAGACUCCGGGUUCGAGUCCCGGACGGAACG [A14G G48C U64G] reads 0.503. To GUUCCGUUGGCGUGAUGGUAACGCGUCUCCCUCCUAAGGAGAAGACUCCGGGUUCGAGUCCCGCACGGAACG [A14G G48C U64C] belongs 0.715; to GUUCCGUUGGCGUGAUGGUAACGCGUCUCCCUCCUAAGGAGAAGACUGCGGGUUCGAGUCCCCUACGGAACG [A14G G63C], 0.78; to GUUCCGUUGGCGUGAUGGUAACGCGUCUCCCUCCUAAGGAGAAGACAGCGGGUUCGAGUCCCGUACGGAACG [A14G U47A], 0.776. Consider GUUCCGUUGGCGUGAUGGUAACGCGUCUCCCUCCUAAGGAGAAGACCGCGGGUUCGAGUCCCGUACGGAACG [A14G U47C], for which the yeast fitness is 0.871.

On to GUUCCGUUGGCGUGAUGGUAACGCGUCUCCCUCCUAAGGAGAAGACGGCGGGUUCGAGUCCCGUACGGAACG [A14G U47G], for which the yeast fitness worked out at 0.516. The result for GUUCCGUUGGCGUGAUGGCUACGCGUCUCCCUCCUAAGGAGAAGACUGCGGGUUCGAGUCCCGUACGGAACG [A14G U19C A20U] reads 0.773; that for GUUCCGUUGGCGUGAUGGUAACGCGCCUCCCUCCUAGGGAGAAGACUGCGGGUUCGAGUCCCGUACAGAACG [A14G U26C A37G G67A], 0.539. With GUUCCGUUGGCGUGAUGGUAACGCGUCUCCCUCCUAAGGAGAAGACUGCAGGUUCGAGUCCCGUACGGAACG [A14G G50A], the yeast fitness was 0.907. Regarding GUUCCGUUGGCGUGAUGGUAACGCGUCUCCCUCCUAAGGAGAAGACUGCCGGUUCGAGUCCCGUAUGGAACG [A14G G50C C66U], the yeast fitness was ≤ 0.5.

As for GUUCCGUUGGCGUGAUGGUAACGCGCCUCCCUCCUAAGGAGAAGACUGCGGGUUCGAGUCCCGUACGAAACG [A14G U26C G68A], the yeast fitness is 0.557.
